This is a sample that favours compounds with a hit; in the whole collection about 3.1% have one here.
PREPL inhibitor: human PREPL enzyme inhibition. 320,000 tested, 0.68% active. recombinant PREPL, fluorescence polarization activity-based probe. inhibition, % at 5.96 µM. AID 2751. Q4J6C6; in the data active means inhibition above about 43%;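 further: 0% = enzyme with DMSO and 100% = wells lacking enzyme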
MEKK3 PB1 HTS: MEKK3-MEK5 PB1 interaction, increase or decrease. Q99759. bead-based flow cytometry, Alexa488-MEK5 binding to MEKK3; actives lie on both sides; 0 = blocked by unlabeled MEK5, 100 = vehicle. binding response (% of control), % at 10 µM. 290,000 tested, 1.4% active. AID 1529;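 active means binding response more than 3 SD above or below the average of its plate-row segment, actives on both sides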;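 further: Alexa488 bead fluorescence after subtracting the streptavidin-only scavenger bead signal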
Target sequence (Q99759 whole entry, looked up): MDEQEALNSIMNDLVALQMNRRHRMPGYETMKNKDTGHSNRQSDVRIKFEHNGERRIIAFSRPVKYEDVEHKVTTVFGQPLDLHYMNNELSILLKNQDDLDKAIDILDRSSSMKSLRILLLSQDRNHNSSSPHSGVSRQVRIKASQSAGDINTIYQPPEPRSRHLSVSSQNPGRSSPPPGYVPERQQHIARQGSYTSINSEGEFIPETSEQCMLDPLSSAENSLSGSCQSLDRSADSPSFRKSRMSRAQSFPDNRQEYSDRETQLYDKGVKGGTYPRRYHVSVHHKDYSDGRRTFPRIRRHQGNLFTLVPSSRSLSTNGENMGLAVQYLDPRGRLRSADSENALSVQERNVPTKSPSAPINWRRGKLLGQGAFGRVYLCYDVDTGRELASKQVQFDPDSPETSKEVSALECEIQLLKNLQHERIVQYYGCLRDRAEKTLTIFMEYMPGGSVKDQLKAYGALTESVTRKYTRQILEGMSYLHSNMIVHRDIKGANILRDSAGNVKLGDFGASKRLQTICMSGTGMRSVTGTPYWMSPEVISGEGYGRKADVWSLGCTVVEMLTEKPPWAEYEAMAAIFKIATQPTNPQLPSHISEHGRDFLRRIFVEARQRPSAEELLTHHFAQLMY
MEKK2 mut-MEK5: signal of MEK5 binding to mutant human MEKK2 PB1 domain; percent response, % at 10 µM; AID 1530; bead flow cytometry, Alexa488-MEK5 binding to MEKK2 mutant; 290,000 tested, 0.35% active; in the data active means percent response above about 24%, passing the limit was not always enough
UBC13 polyUb: inhibitors of human UBC13 polyubiquitin chain formation | P61088 | TR-FRET | inhibition, % at 20 µM | 330,000 tested, 0.47% active | AID 485273; in the data active means inhibition above about 45%, passing the limit was not always enough
MEKK2wt PB1 HTS: raises or lowers MEK5 binding to wildtype human MEKK2 PB1 domain; bead flow cytometry, Alexa488-MEK5 binding to MEKK2 WT; actives lie on both sides; binding response (% of control), % at 10 µM; 290,000 tested, 1.1% active; in the data active means binding response below about 67% or above about 130%
Apaf-1 inh: inhibitors of human Apaf-1 apoptosome | O14727 | reconstituted apoptosome caspase-3 activity, DEVD-Rh110 fluorescence | inhibition, % at 20 µM | 330,000 tested, 0.71% active; active means inhibition of at least 40% at 20 µM;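 further: plate controls were DMSO wells for no effect and DEVD-CHO caspase inhibitor wells for full effect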
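Material: reconstituted apoptosome with Apaf-1, cytochrome c, caspase-9, procaspase-3, dATP; medium: pH 7.5 Hepes buffer with CHAPS, BSA, DTT; also added: cytochrome c and DEVD-Rh110 substrate; timing: 30 min plus 50 min, RT; signal: Rh110 fluorescence intensity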
MEKK2wt confirm: raises or lowers MEK5 binding to wildtype human MEKK2, retest. shares compounds with MEKK3 PB1 HTS. bead flow cytometry, Alexa488-MEK5 binding to MEKK2 WT; actives lie on both sides. 5,900 tested, 2.4% active. binding response (% of control), % at 10 µM. AID 1892; in the data active means binding response below about 16% or above about 210%; inactive means in between
MEKK2mut-MEK5: signal of MEK5 binding to mutant human MEKK2, retest; shares compounds with MEKK3 PB1 HTS; bead flow cytometry, Alexa488-MEK5 binding to MEKK2 mutant; percent response, % at 10 µM; 5,900 tested, 2% active; in the data active means percent response mostly above about 71%, no sharp cut-off; inactive means mostly below about 38%;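 further: higher means compound restores mutant binding toward wildtype level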
MEKK3-MEK5 inh: MEKK3-MEK5 PB1 inhibition, single concentration confirmation. shares compounds with MEKK3 PB1 HTS. bead flow cytometry, Alexa488-MEK5 binding to MEKK3; hits give low values. binding response (% of control), % at 10 µM. 5,900 tested, 1.8% active;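 active means binding response below 72% of control, or above a set upper limit, though filed actives all read lower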;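 further: 100% = DMSO only wells and 0% = binding blocked by excess unlabeled MEK5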
Numbers without * were called inactive; ? = inconclusive; / = not tested or not shown; [ ] = another dose, or the depositor's remark.

SMILES	PREPL inhibitor	MEKK3 PB1 HTS	MEKK2 mut-MEK5	UBC13 polyUb	MEKK2wt PB1 HTS	Apaf-1 inh	MEKK2wt confirm	MEKK2mut-MEK5	MEKK3-MEK5 inh
O=C(O)CCn1cc(/C=N/O)c(-c2cccc([N+](=O)[O-])c2)n1	-0.8	102.0	-1.0	1.5	100.0	-4.7	/	/	/
COc1ccc(S(=O)(=O)N2CCc3ccccc32)cc1C(=O)NCC(c1ccco1)N1CCCC1 (centres undefined)	-17.2	/	/	15.2	/	-3.7	/	/	/
Cc1[nH]c2ccc(C(=O)NCCCN3CCCC3)cc2c1C	14.4	104.0	15.0	14.3	127.0	10.7	/	/	/
Cc1nc2ccccc2c2oc(C(=O)NCCCN3CCCC(C)C3)cc12 (centres undefined)	-12.5	102.0	3.0	-4.3	104.0	2.0	/	/	/
O=C(C1=C(O)C(=O)N(CCN2CCOCC2)C1c1ccc([N+](=O)[O-])cc1)c1cccs1 (centres undefined)	-0.5	108.0	7.0	-1.2	112.0	1.6	/	/	/
COc1ccc(CNCc2cccn2C)cc1	11.6	111.0	28.0*	-1.5	120.0	-3.4	110.0	0.0	98.0
O=C(Nc1ccccc1)N(C1=NCCCCS1)c1cccc2ccccc12	-1.8	127.0*	4.0	-16.7	116.0	0.1	102.0	4.0	98.0
O=C(COC(=O)c1cnccn1)NCCc1ccc(Cl)cc1	/	/	/	-9.6	/	8.0	/	/	/
COc1ccccc1NS(=O)(=O)c1cc([N+](=O)[O-])ccc1N/N=C/c1sc(N2CCOCC2)nc1-c1ccccc1	16.2	81.0	205.0*	/	65.0	/	85.0	-10.0	94.0
CCOC(=O)C1C(=O)OC(C)(C)C1C(C)C(=O)c1ccc(C)cc1C (centres undefined)	18.0	1.0*[inhibitor]	-26.0	6.8	-2.0*[inhibitor]	2.7	96.0	15.0	102.0
O=C(O)CNC(=S)N(Cc1ccccc1Cl)C1CCCCC1	14.3	48.0*[inhibitor]	-14.0	-6.1	63.0	2.5	87.0	-11.0	85.0
CCCCCC(=O)Nc1cccc(C2=NOC3(C2)C[C@H](C(N)=O)N(C(=O)c2ccccc2)C3)c1 (some centres undefined)	10.4	68.0	-7.0	0.7	104.0	-5.4	/	/	/
O=C(O)COc1ccc(/C=C/C(=O)c2ccc3ccccc3c2)cc1	7.8	102.0	-1.0	-5.2	102.0	10.7	/	/	/
Clc1ccccc1C1Nc2cccc3cccc(c23)N1	12.6	99.0	4.0	-26.5	102.0	35.3	/	/	/
O=C(NC1CCCCC1)C(c1cccs1)N(C(=O)c1ccco1)c1ccc2c(c1)OCCO2 (centres undefined)	8.7	60.0*[inhibitor]	2.0	1.3	91.0	18.1	90.0	-3.0	96.0
Cc1c2cnn(CC(=O)NCCCN3CCCCC3C)c(=O)c2c(C)n1Cc1ccccc1 (centres undefined)	31.2	101.0	28.0*	29.2	145.0*	31.6	130.0	21.0	104.0
COc1cccc(-c2cc3nc(-c4ccccc4)cc(N4CCC5(CC4)OCCO5)n3n2)c1	13.2	125.0*	25.0*	?	137.0*	9.4	103.0	-2.0	103.0
O=C(NCC1CCCO1)c1cccc(S(=O)(=O)Nc2ccc(SC(F)F)cc2)c1 (centres undefined)	-6.3	/	/	3.1	/	-7.3	/	/	/
Cc1ccc(NS(=O)(=O)N(C)C)cc1	-5.2	71.0*[inhibitor]	-4.0	4.7	81.0	3.2	99.0	-4.0	102.0
CCOC(=O)c1ccc(NC(=O)COc2ccccc2CNCCc2ccccc2)cc1	-51.8	102.0	39.0	43.5	206.0*	11.7	175.0	42.0	105.0
O=C1C(NS(=O)(=O)c2cccs2)=C(N2CCOCC2)C(=O)c2ccccc21	15.3	105.0	2.0	-70.7	98.0	11.8	/	/	/
COc1ccc(-n2c(=S)[nH]c3cc(C(=O)Nc4ccc(OC)c(OC)c4)ccc3c2=O)cc1	-11.0	140.0*	-1.0	/	103.0	/	94.0	-4.0	100.0
CCCCN(C)CCNC(=O)CCn1nc(-c2ccc(C)cc2)ccc1=O	3.2	103.0	6.0	-7.0	105.0	7.8	/	/	/
COc1ccc(CCCNC(=O)C2CCC(=O)N(CCc3cccc(F)c3)C2)cc1 (centres undefined)	1.7	101.0	9.0	5.2	106.0	11.7	/	/	/
CC(C)COC(=O)c1ccc(N2C(=O)c3ccccc3C2=O)cc1	6.2	5.0*[inhibitor]	-45.0	6.1	7.0*[inhibitor]	11.7	99.0	6.0	103.0
SMILES	PREPL inhibitor	MEKK3 PB1 HTS	MEKK2 mut-MEK5	UBC13 polyUb	MEKK2wt PB1 HTS	Apaf-1 inh	MEKK2wt confirm	MEKK2mut-MEK5	MEKK3-MEK5 inh
COc1cc(CN(CCN(C)C)Cc2ccccc2)ccc1OCc1ccccc1	-10.0	106.0	10.0	20.1	138.0*	4.3	126.0	14.0	106.0
Cc1c(Cl)cccc1NC(=O)COC(=O)c1ccc(CN2CCCC2=O)cc1	15.6	/	/	2.1	/	2.2	/	/	/
COC(=O)c1ccc2c(c1)C(C)(C)C(/C=C/c1ccccc1O)=[N+]2C	-303.7	68.0	-8.0	-105.3	-1.0*[inhibitor]	8.8	89.0	-3.0	87.0
Cc1ccccc1OCCNc1cc(N2CCNCC2)ccc1[N+](=O)[O-]	7.9	110.0	35.0	-3.1	162.0*	16.3	167.0	34.0	104.0
C/C(=N\Nc1cc(N2CCOCC2)nc(C)n1)c1ccc(F)cc1	9.1	106.0	2.0	-2.6	115.0	1.9	/	/	/
Cc1c(Br)c(C(F)(F)F)nn1CC(=O)NCc1ccccc1	-3.0	132.0*	0.0	3.9	102.0	3.4	91.0	-6.0	93.0
Cc1ccc(Nc2nc(N)c3ccccc3n2)cc1Cl	34.1	110.0	7.0	32.9	152.0*	11.5	138.0	33.0	106.0
O=C(COc1ccc(Cl)cc1)OCC(=O)c1ccc[nH]1	19.6	/	/	1.7	/	14.8	/	/	/
COc1ccc(C(=O)/C=C/c2cn(CN3CCN(C)CC3)c3ccccc23)cc1	25.4	/	/	15.1	/	2.6	/	/	/
COc1ccc2cc(/C=N/O)c(Cl)nc2c1	-5.9	67.0*[inhibitor]	-3.0	13.4	77.0	-6.2	98.0	0.0	97.0
Clc1ccc(/C=N/c2c(-c3ccc(Cl)cc3)nc3n2CCS3)cc1	-7.1	101.0	1.0	-16.8	96.0	1.6	/	/	/
COc1ccccc1OCCNS(=O)(=O)c1ccc2oc3ccccc3c2c1	-91.5	138.0*	3.0	-6.2	109.0	11.5	104.0	1.0	102.0
CCN(CC)S(=O)(=O)c1ccc(OC)c(NC(=O)C(C)Oc2ccc3c(C)cc(=O)oc3c2)c1 (centres undefined)	-9.7	145.0*	0.0	-10.3	107.0	11.9	103.0	3.0	105.0

Source: PubChem
